A word on the IC50: it is the midpoint of a concentration-inhibition curve. One may read the EC50 as the concentration needed to bring the measured effect to its halfway point.

Test [1] has as its system histone H4 acetylation in Plasmodium culture. Description: Immunofluorescence assay with anti-acetyl histone H4. The format is cell-based, Plasmodium falciparum. Conditions: synchronous cultures, 5x EC50.
The test system of test [2] is acetyl-histone H4 in 3D7 parasite culture. Nature of the test: Immunoblot of histone H4 hyperacetylation. It counts as cell-based, Plasmodium falciparum. The conditions noted are these: 3D7 trophozoites, 5× EC50, 4 h, versus DMSO. (Immunoblotting shows a protein as a band on a membrane.)
Test [3] deals with T1, recombinant PfHDAC1 (Plasmodium falciparum, UniProt Q7K6A1).
T1 sequence (Q7K6A1 1-449): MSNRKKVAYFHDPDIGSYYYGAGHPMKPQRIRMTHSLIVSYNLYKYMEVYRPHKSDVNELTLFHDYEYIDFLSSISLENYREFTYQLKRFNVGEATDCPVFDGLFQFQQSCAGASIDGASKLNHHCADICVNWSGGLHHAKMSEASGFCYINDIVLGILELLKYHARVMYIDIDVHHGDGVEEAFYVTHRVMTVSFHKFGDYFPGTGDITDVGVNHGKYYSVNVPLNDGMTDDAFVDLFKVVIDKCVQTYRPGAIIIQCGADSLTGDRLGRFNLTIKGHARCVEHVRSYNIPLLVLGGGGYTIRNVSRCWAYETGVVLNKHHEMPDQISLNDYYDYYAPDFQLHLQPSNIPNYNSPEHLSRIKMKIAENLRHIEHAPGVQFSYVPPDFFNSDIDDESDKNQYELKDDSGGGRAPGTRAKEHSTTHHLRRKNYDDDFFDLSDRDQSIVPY
Description: biochemical.

In test [4] the test system is synchronous Dd2 parasites. Nature of the test: Stage specific inhibition assay. The format is cell-based, Plasmodium falciparum. The conditions noted are these: 5 × EC50, synchronous Dd2. The method, boiled down:
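Stage development assessed by Giemsa smears at every condition and time point, plus flow cytometry. Flow samples fixed in 4% paraformaldehyde for 30 min at 37°C, washed 3x in PBS, held at 4°C, then resuspended in 0.25% Triton X-100 and shaken at 500 RPM for 10 min. Parasites gated against an uninfected RBC control; treated-culture histograms overlaid on vehicle-treated culture.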

Test [5] deals with HepG2 hepatocarcinoma cells. Nature of the test: MTS human cell cytotoxicity assay. The format is cell-based. Conditions: for EC50: read-out: HepG2 EC50.
The test system of test [6] is P. falciparum 3D7. Conditions: read-out: P. falciparum 3D7 EC50; literature values; cited from earlier work.
For test [7], the system named is P. falciparum strain Dd2. Description: SYBR Green I fluorescence antiplasmodial assay, Dd2. It counts as cell-based, Plasmodium falciparum.
For test [8], the system named is asynchronous P. falciparum Dd2 parasites. Description: Rate of killing assay with compound wash-off. The conditions noted are these: 10 × EC50, exposure 24 or 48 h, then wash-off. It counts as cell-based, Plasmodium falciparum.
The mark [9] stands for this setting: 48 h treatment, MTS, mean of triplicate ± SE/SEM.
The mark [10] stands for this setting: read-out: PfHDAC1 IC50, recombinant enzyme, 2 h at 37°C, mean of duplicate ± SEM.

Like-named read-outs stand apart in the source and are kept apart here. Non-standard residues stand in square brackets, D forms with d. Residues, ends and D or L forms follow the SMILES beside them. ξ: configuration not given here. Aoe = N[C@@H](CCCCCC(=O)[C@@H]1CO1)C(=O)O; Aoe(9ξ) = N[C@@H](CCCCCC(=O)C1CO1)C(=O)O; Pip = O=C(O)[C@@H]1CCCCN1 A value given as a limit tells only on which side of the number the result lay.

As for `O=C(CCCCCCC(=O)Nc1ccccc1)NO` [SAHA, suberanilohydroxamic acid], in test [1], the “histone H4 acetylation (immunofluorescence)” value is reported as “noticeable increase in histone H4 acetylation”. Further, the “histone H4 acetylation (Western blot)” value in test [2] is “hyperacetylation”. Besides, the half-inhibitory concentration (IC50) in test [3] is 92 ± 20 nM. For the same compound, in test [4], the “effect of treatment at 6 HPI” value was “resemble late trophozoite” and the “effect of treatment at 42 HPI” value was “partially inhibited at schizogony”.

With WF 27082F [Compound 4], the concentration for a half-maximal effect (EC50) in test [5] (setting [9]) is 150 ± 40 nM.

Take `C[C@@H]1NC(=O)[C@H]2CCCN2C(=O)[C@H](CCCCCC(=O)[C@@H]2CO2)NC(=O)[C@@H](C)NC1=O` [HC toxin]: the concentration for a half-maximal effect (EC50) in test [6] is 29 ± 2 nM.

As for `CC1(C)NC(=O)[C@H](CCCCCC(=O)[C@H]2CO2)NC(=O)[C@H]2CCCN2C(=O)[C@H](Cc2ccccc2)NC1=O` [Compound 1, chlamydocin], the concentration giving a half-maximal response (EC50) was 31 ± 7 nM in test [7] (Plasmodium falciparum, DD2, 72 h, read-out: Dd2 EC50) and 530 ± 7 nM in test [5] (Homo sapiens, HepG2, 48 h). For the same compound, the “Selectivity Index (SI)” value in test [5] (HepG2 EC50 / average of Dd2 EC50 and 3D7 EC50) is on record as 17.

For the compound NA 1309 [Compound 7], in test [3] (setting [10]), the IC50 came to 6300 ± 800 nM. In addition, the EC50 in test [5] (setting [9]) was more than 25000 nM.

For the compound `C[C@@H]1NC(=O)[C@H](CCCCCC(=O)[C@@H]2CO2)NC(=O)[C@H]2CCCN2C(=O)[C@H](Cc2ccccc2)NC1=O` [Compound 2, 1-alaninechlamydocin] (cyclo(AF[dP][Aoe])), in test [2], the “histone H4 acetylation (Western blot)” value is recorded as “hyperacetylation”. For the same compound, the EC50 in test [5] (setting [9]) is 38 ± 6 nM.

Consider FR235222 [Compound 3], for which the killing profile entry in test [8] was “plasmodistatic”. Also, the EC50 in test [5] (setting [9]) was 260 ± 60 nM.

As for `CC(C)C[C@@H]1NC(=O)[C@@H](Cc2ccccc2)NC(=O)[C@H](CCCCCC(=O)C2CO2)NC(=O)[C@@H]2CCCCN2C1=O` (some centres unmarked) [Compound 11, WF-3161] (cyclo(L[Pip][Aoe(9ξ)][dF])), in test [3] (setting [10]), the IC50 was determined as 2 ± 2 nM. In test [5] (setting [9]), the EC50 was determined as 22000 ± 900 nM.

Deoxy-WF 20782B [Compound 5]: the “fold increase in EC50 compared with epoxide or alcohol R1 analogs” value in test [7] (ethyl analog versus analogs with epoxide or alcohol at R1) is given as 2–6 fold. The EC50 in test [5] (setting [9]) was 880 ± 50 nM.

Source of the values: publication PMC8822587 (ACS infectious diseases, 2021).
